Measurements taken from ChEMBL document CHEMBL4396949, “Anti-cancer potential of novel glycosylated 1,4-substituted triazolylchalcone derivatives” (Bioorg Med Chem Lett, 2019).
Activity calls are given as the source filed them. No cut-off for these calls is given here.

Key:
MCF7 [1] = assay: Antiproliferative activity against human MCF7 cells incubated for 24 hrs by MTT assay; type: functional; details: MCF7, 24 h, read-out: LD50 (the source's name)
In short: (§1)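 Cells exposed to compounds at […]; viability read by MTT assay. LD50 derived from concentration-response. MDA-MB-468: triple-negative (ER-, PR-, HER2-) breast cancer. MCF-7: ER+, PR+, HER2- breast cancer. WI-38: non-cancerous lung fibroblasts. Selectivity index taken as WI-38 LD50 divided by cancer-cell LD50.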

[2] = Antiproliferative activity against human WI38 cells incubated for 24 hrs by MTT assay; type: cell-based, WI-38; details: read-out: LD50; in short: as §1
WI-38 = assay: Induction of apoptosis in human WI38 cells at 20 to 60 uM incubated for 24 hrs by annexin V-FITC and PI staining based flow cytometric analysis; type: cell-based; details: wi-38, 24 h
In short: (§2)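 Cells treated at 0, 20, 40 and 60 µM for 24 h, stained with Annexin V-FITC/PI and analysed by flow cytometry; apoptotic cell percentage quantified from dot plots.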

MCF7 [3] = assay: Induction of apoptosis in human MCF7 cells assessed as increase in apoptotic cells at 60 uM incubated for 24 hrs by annexin V-FITC and PI staining based flow cytometric analysis relative to control; type: functional; in short: as §2
MDA-MB-468 [4] = assay: Induction of mitochondrial ROS production in human MDA-MB-468 cells at 40 to 60 uM incubated for 24 hrs by MitoSox red dye based fluorescence microscopic method; type: functional, cell-based
In short: (§3)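 MitoSOX Red, a live-cell mitochondria-targeted superoxide probe, after exposure to 40 and 60 µM; read by fluorescence microscopy and spectrophotometric fluorescence intensity; H2O2 positive control.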

MDA-MB-468 [5] = assay: Induction of DNA fragmentation in human MDA-MB-468 cells assessed as apoptotic cells at 60 uM incubated for 12 hrs by DAPI staining based fluorescence microscopic method relative to control; type: functional
In short: (§4)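 Nuclear morphology by DAPI staining and fluorescence microscopy; apoptotic (fragmented, polynuclear) nuclei counted and expressed as percent apoptotic cells versus untreated control; H2O2 positive control.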

MDA-MB-468 [6] = assay: Antiproliferative activity against human MDA-MB-468 cells incubated for 24 hrs by MTT assay; type: functional; details: MDA-MB-468, 24 h, read-out: LD50 (the source's name); in short: as §1
[7] = Selectivity index, ratio of LD50 for human WI38 cells to LD50 for human MCF7 cells; type: toxicity; details: WI38 cells and MCF7 cells, read-out: Selectivity Index
In short: (§5)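 MTT cytotoxicity after exposure to […] in MDA-MB-468, MCF-7 and WI-38 fibroblasts; LD50 determined per line; selectivity index calculated as WI-38 LD50 divided by cancer-cell LD50.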

MDA-MB-468 [8] = assay: Induction of DNA fragmentation in human MDA-MB-468 cells assessed as apoptotic cells at 40 to 60 uM incubated for 12 hrs by DAPI staining based fluorescence microscopic method; type: functional, cell-based; in short: as §4
MCF7 [9] = assay: Induction of cell cycle arrest in human MCF7 cells assessed as increase in accumulation at sub G1 phase at 60 uM by PI staining based FACS analysis relative to control; type: functional
In short: (§6)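 Cells exposed to 20, 40 and 60 µM; cell cycle distribution by FACS, with sub-G1 population quantified as a measure of apoptosis.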

MCF7 [10] = assay: Induction of DNA fragmentation in human MCF7 cells assessed as apoptotic cells at 60 uM incubated for 12 hrs by DAPI staining based fluorescence microscopic method relative to control; type: functional; in short: as §4
MDA-MB-468 [11] = assay: Induction of apoptosis in human MDA-MB-468 cells assessed as decrease in bcl2 protein expression at 40 to 60 uM by Western blot analysis; type: functional, cell-based
MDA-MB-468 [12] = assay: Induction of apoptosis in human MDA-MB-468 cells assessed as increase in bax protein expression at 40 to 60 uM by Western blot analysis; type: functional, cell-based
MDA-MB-468 [13] = assay: Induction of cell cycle arrest in human MDA-MB-468 cells assessed as increase in accumulation at sub G1 phase at 60 uM by PI staining based FACS analysis relative to control; type: functional; in short: as §6
MDA-MB-468 [14] = assay: Disruption of mitochondrial membrane potential in human MDA-MB-468 cells assessed as shift of fluorescence from red to green by JC1 staining based fluorescent microscopic method; type: functional, cell-based
In short: (§7)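 JC-1 staining with fluorescence imaging; mitochondrial permeability transition read as a red-to-green shift (fall in red/green ratio), quantified from images; H2O2 as positive control.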

MDA-MB-468 [15] = assay: Induction of apoptosis in human MDA-MB-468 cells assessed as increase in apoptotic cells at 60 uM incubated for 24 hrs by annexin V-FITC and PI staining based flow cytometric analysis relative to control; type: functional; in short: as §2
MCF7 [16] = assay: Induction of apoptosis in human MCF7 cells assessed as increase in apoptotic cells incubated for 24 hrs by annexin V-FITC and PI staining based flow cytometric analysis; type: functional, cell-based; in short: as §2
MDA-MB-468 [17] = assay: Induction of ROS production in human MDA-MB-468 cells assessed as increase in green intensity incubated for 12 hrs by DCFDA staining based microscopic analysis; type: functional, cell-based
In short: (§8)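 Cells exposed to 0, 20, 40 and 60 µM for 12 h, then loaded with DCFDA (100 µM) for 30 min; green fluorescence assessed by microscopy with image quantitation, plus spectrophotometric fluorescence intensity; H2O2 positive control.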

MCF7 [18] = assay: Induction of mitochondrial ROS production in human MCF7 cells at 40 to 60 uM incubated for 24 hrs by MitoSox red dye based fluorescence microscopic method; type: functional, cell-based; in short: as §3
MCF7 [19] = assay: Induction of DNA fragmentation in human MCF7 cells assessed as formation of polynuclear fragmentation at 40 to 60 uM incubated for 12 hrs by DAPI staining based fluorescence microscopic method; type: functional, cell-based; in short: as §4
MCF7 [20] = assay: Disruption of mitochondrial membrane potential in human MCF7 cells assessed as shift of fluorescence from red to green by JC1 staining based fluorescent microscopic method; type: functional, cell-based; in short: as §7
MDA-MB-468 [21] = assay: Induction of DNA fragmentation in human MDA-MB-468 cells assessed as formation of polynuclear fragmentation at 40 to 60 uM incubated for 12 hrs by DAPI staining based fluorescence microscopic method; type: functional, cell-based; in short: as §4
MCF7 [22] = assay: Induction of DNA fragmentation in human MCF7 cells assessed as apoptotic cells at 40 to 60 uM incubated for 12 hrs by DAPI staining based fluorescence microscopic method; type: functional, cell-based; in short: as §4
MCF7 [23] = assay: Induction of ROS production in human MCF7 cells assessed as increase in green intensity incubated for 12 hrs by DCFDA staining based microscopic analysis; type: functional, cell-based; in short: as §8
MDA-MB-468 [24] = assay: Induction of apoptosis in human MDA-MB-468 cells assessed as increase in apoptotic cells incubated for 24 hrs by annexin V-FITC and PI staining based flow cytometric analysis; type: functional, cell-based; in short: as §2
[25] = Selectivity index, ratio of LD50 for human WI38 cells to LD50 for human MDA-MB-468 cells; type: toxicity; details: WI38 cells and MDA-MB-468 cells, read-out: Selectivity Index; in short: as §5
MDA-MB-468 [26] = assay: Induction of apoptosis in human MDA-MB-468 cells assessed as increase in cleaved caspase-3 protein expression at 40 to 60 uM by Western blot analysis; type: functional, cell-based

For `CN(C)c1ccc(/C=C/C(=O)c2ccc(OCc3cn([C@@H]4O[C@H](CO)[C@@H](O)[C@H](O)[C@H]4O)nn3)cc2)cc1`, the CC50 (MCF7 [1]) was 31 µM, the CC50 at 24 h [2] was 59 µM and the Activity (WI-38) was “Non-Toxic”. The Activity (MCF7 [3]) was 63%, the Activity (MDA-MB-468 [4]) was “Active” and the Activity (MDA-MB-468 [5]) was 72%. The CC50 (MDA-MB-468 [6]) was 28 µM, the selectivity ratio [7] was 1.9 and the Activity (MDA-MB-468 [8]) was “Active”. For the same molecule, the Activity (MCF7 [9]) was 67%, the Activity (MCF7 [10]) was 78% and the Activity (MDA-MB-468 [11]) was “Active”. For the same molecule, the Activity (MDA-MB-468 [12]) was “Active”, the Activity (MDA-MB-468 [13]) was 62% and the Activity (MDA-MB-468 [14]) was “Dose-dependent effect”. The Activity (MDA-MB-468 [15]) was 60%, the Activity (MCF7 [16]) was “Dose-dependent effect” and the Activity (MDA-MB-468 [17]) was “Dose-dependent effect”. For the same molecule, the Activity (MCF7 [18]) was “Active”, the Activity (MCF7 [19]) was “Active” and the Activity (MCF7 [20]) was “Dose-dependent effect”. For the same molecule, the Activity (MDA-MB-468 [21]) was “Active”, the Activity (MCF7 [22]) was “Active” and the Activity (MCF7 [23]) was “Dose-dependent effect”. For the same molecule, the Activity (MDA-MB-468 [24]) was “Dose-dependent effect”, the selectivity ratio [25] was 2.11 and the Activity (MDA-MB-468 [26]) was “Active”.
